# ChEMBL document CHEMBL4613286, “Developing Cyclic Opioid Analogues: Fluorescently Labeled Bioconjugates of Biphalin” (ACS Med Chem Lett, 2020)
# How the values were obtained:
# [1] = target: T1, Delta-type opioid receptor (Homo sapiens, UniProt P41143); assay: Displacement of [3H]diprenorphine human delta opioid receptor expressed in CHO cell membranes after 1 hr by micro beta2 scintillation counting method
# Mu-type opioid receptor [2] = target: T2, Mu-type opioid receptor (Homo sapiens, UniProt P35372); assay: Displacement of [3H]diprenorphine human MOR expressed in CHO cell membranes after 1 hr by micro beta2 scintillation counting method; type: cell-based
# T2 sequence (P35372 whole entry): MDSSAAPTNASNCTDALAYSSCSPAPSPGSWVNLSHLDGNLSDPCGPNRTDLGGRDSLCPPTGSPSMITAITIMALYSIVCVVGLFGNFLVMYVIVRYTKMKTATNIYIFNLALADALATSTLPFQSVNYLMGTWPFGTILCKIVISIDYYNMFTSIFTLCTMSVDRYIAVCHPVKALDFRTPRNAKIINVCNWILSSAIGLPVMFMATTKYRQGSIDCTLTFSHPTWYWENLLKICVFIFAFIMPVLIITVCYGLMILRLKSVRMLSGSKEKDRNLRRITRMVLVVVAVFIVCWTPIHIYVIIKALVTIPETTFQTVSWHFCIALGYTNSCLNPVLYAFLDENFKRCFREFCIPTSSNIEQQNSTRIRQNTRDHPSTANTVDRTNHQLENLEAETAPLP
# [3] = target: T3, Kappa-type opioid receptor (Homo sapiens, UniProt P41145); assay: Displacement of [3H]diprenorphine human kappa opioid receptor expressed in CHO cell membranes after 1 hr by micro beta2 scintillation counting method
# T3 sequence (P41145 whole entry): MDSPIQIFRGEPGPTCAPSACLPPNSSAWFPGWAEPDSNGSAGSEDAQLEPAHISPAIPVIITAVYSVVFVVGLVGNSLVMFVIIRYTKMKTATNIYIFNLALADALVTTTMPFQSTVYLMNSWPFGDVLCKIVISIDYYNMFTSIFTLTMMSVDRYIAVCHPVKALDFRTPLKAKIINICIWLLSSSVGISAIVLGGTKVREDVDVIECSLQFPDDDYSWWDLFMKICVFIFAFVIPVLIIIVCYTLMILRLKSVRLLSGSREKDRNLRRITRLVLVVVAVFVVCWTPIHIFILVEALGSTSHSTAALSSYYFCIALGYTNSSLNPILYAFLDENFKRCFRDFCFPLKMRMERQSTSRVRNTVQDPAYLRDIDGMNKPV
# How it was run: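 Membranes (20–25 μg protein) from CHO cells expressing human DOR or KOR were incubated 1 h at rt with concentration curves of compound and fixed 3H-diprenorphine (1.2–4.6 nM). Incubations ended by rapid GF/B filtration, then scintillation counted. […] Ki from one-site competition fit using the radioligand KD measured in each cell line. Mean ± SEM, N = 3.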
# Homo sapiens = organism: Homo sapiens; assay: Selectivity index, ratio of Ki for displacement of [3H]diprenorphine human mu opioid receptor expressed in CHO cell membranes to Ki for displacement of [3H]diprenorphine human delta opioid receptor expressed in CHO cell membranes
# [4] = target: T1, Delta-type opioid receptor; assay: Agonist activity at human DOR expressed in CHO cell membranes after 1 hr by [35S]GTPgammaS binding assay; type: functional
# How it was run: (§1)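 Membranes (15 μg protein) from CHO cells stably expressing human DOR, MOR or KOR, grown in DMEM/F12 with 10% heat-inactivated FBS and G418 selection. Concentration curves of agonist incubated with 0.1 nM 35S-GTPγS for 1 h at 30 °C, then filtered and scintillation counted. […] EC50 and Emax from 3-parameter fit, Hill slope fixed at 1. Mean ± SEM, N = 3.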
# [5] = target: T1, Delta-type opioid receptor; assay: Agonist activity at human DOR expressed in CHO cell membranes after 1 hr by [35S]GTPgammaS binding assay relative to SNC80; type: functional; how it was run: as §1
# Mu-type opioid receptor [6] = target: T2, Mu-type opioid receptor; assay: Agonist activity at human MOR expressed in CHO cell membranes after 1 hr by [35S]GTPgammaS binding assay; type: functional
# How it was run: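 Membranes (15 μg protein) from CHO cells stably expressing human DOR, MOR or KOR, grown in DMEM/F12 with 10% heat-inactivated FBS and G418 selection. Concentration curves of agonist incubated with 0.1 nM 35S-GTPγS for 1 h at 30 °C, then filtered and scintillation counted. EC50 and Emax from 3-parameter fit, Hill slope fixed at 1. Mean ± SEM, N = 3.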
# Mu-type opioid receptor [7] = target: T2, Mu-type opioid receptor; assay: Agonist activity at human MOR expressed in CHO cell membranes after 1 hr by [35S]GTPgammaS binding assay relative to DAMGO; type: functional; how it was run: as §1
# [8] = target: T3, Kappa-type opioid receptor; assay: Agonist activity at human KOR expressed in CHO cell membranes after 1 hr by [35S]GTPgammaS binding assay; type: functional; how it was run: as §1
# [9] = target: T3, Kappa-type opioid receptor; assay: Agonist activity at human KOR expressed in CHO cell membranes after 1 hr by [35S]GTPgammaS binding assay relative to U50,488; type: functional; how it was run: as §1
# T1 sequence (P41143 whole entry): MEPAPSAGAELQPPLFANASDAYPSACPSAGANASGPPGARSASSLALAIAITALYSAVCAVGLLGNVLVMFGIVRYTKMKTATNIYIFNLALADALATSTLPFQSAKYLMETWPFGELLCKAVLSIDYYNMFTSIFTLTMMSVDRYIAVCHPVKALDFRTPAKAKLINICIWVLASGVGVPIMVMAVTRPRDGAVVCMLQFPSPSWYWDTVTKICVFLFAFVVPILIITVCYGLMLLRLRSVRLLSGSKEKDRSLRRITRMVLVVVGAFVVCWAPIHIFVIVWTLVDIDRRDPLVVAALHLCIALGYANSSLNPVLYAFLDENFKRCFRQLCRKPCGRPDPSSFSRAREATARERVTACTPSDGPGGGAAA
SMILES,Ki [1] [nM],Ki (Mu-type opioid receptor [2]) [nM],Ki [3] [nM],Ratio Ki (Homo sapiens),EC50 [4] [nM],Emax [5] [%],EC50 (Mu-type opioid receptor [6]) [nM],Emax (Mu-type opioid receptor [7]) [%],EC50 [8] [nM],Emax [9] [%]
CN(C)c1cccc2c(S(=O)(=O)NCCN3C(=O)C4=C(SC[C@@H](NC(=O)[C@@H](N)Cc5ccc(O)cc5)C(=O)NCC(=O)N[C@@H](Cc5ccccc5)C(=O)NNC(=O)[C@H](Cc5ccccc5)NC(=O)CNC(=O)[C@H](NC(=O)[C@@H](N)Cc5ccc(O)cc5)CS4)C3=O)cccc12,15,91,> 3330,5 to 8,40,47,21,79,460,46
Cc1cc(=O)oc2cc(NC(=O)CCN3C(=O)C4=C(SC[C@@H](NC(=O)[C@@H](N)Cc5ccc(O)cc5)C(=O)NCC(=O)N[C@@H](Cc5ccccc5)C(=O)NNC(=O)[C@H](Cc5ccccc5)NC(=O)CNC(=O)[C@H](NC(=O)[C@@H](N)Cc5ccc(O)cc5)CS4)C3=O)ccc12,98,510,> 3330,5 to 8,250,62,270,120,1000,60
Cc1cc(=O)oc2ccc(N3C(=O)C4=C(SC[C@@H](NC(=O)[C@@H](N)Cc5ccc(O)cc5)C(=O)NCC(=O)N[C@@H](Cc5ccccc5)C(=O)NNC(=O)[C@H](Cc5ccccc5)NC(=O)CNC(=O)[C@H](NC(=O)[C@@H](N)Cc5ccc(O)cc5)CS4)C3=O)cc12,120,790,> 3330,5 to 8,190,55,290,80,4100,50
